Tests used:
[1] = tested on: Plasmodium falciparum; test: Antiplasmodial activity against late ring stage Plasmodium falciparum HB3 assessed as [3H]hypoxanthine incorporation after 24 hrs by scintillation counting; format: functional, organism-based
Summary of the method: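 Late ring stage cultures at 0.5% parasitemia were exposed to a range of compound concentrations in hypoxanthine-free rich medium for 42 h. 0.5 µCi [3H]hypoxanthine was then added and incubation continued for 24 h. Cells were harvested on glass fiber paper and counted by scintillation. Percent inhibition of uptake versus concentration was fitted with a modified dose–response logistic equation for IC50.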

[2] = molecular target: Plasmepsin II (Plasmodium falciparum, UniProt P46925); test: Inhibition of Plasmodium falciparum plasmepsin-2 using DABCYL-Glu-Arg-Nle-Phe-Leu-Ser-Phe-Pro-EDANS as substrate by FRET analysis
Summary of the method: (§1)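 Enzyme (plasmepsin II or cathepsin D) at 1.2 nM with 1.0 µM FRET substrate in 0.1 M sodium acetate pH 5.0, 10% glycerol, 0.01% Tween 20. Compounds were dissolved in DMSO and added before substrate, at 5.0% final DMSO. Fluorescence was read at excitation 336 nm and emission 490 nm. Triplicates.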

[3] = molecular target: Cathepsin D (Homo sapiens, UniProt P07339); test: Inhibition of human cathepsin D using DABCYL-Glu-Arg-Nle-Phe-Leu-Ser-Phe-Pro-EDANS as substrate by FRET analysis; summary of the method: as §1
[4] = tested on: Plasmodium falciparum; test: Antiplasmodial activity against late ring stage Plasmodium falciparum HB3 after 1 hr by acridine orange staining-based flow cytometric analysis; format: functional, organism-based; settings: HB3, 1 h

Sequence of Cathepsin D (P07339 65-162 limits assumed): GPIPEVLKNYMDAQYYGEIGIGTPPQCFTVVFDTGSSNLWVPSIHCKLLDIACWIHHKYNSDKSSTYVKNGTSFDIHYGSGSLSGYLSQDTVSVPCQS
Sequence of Cathepsin D (P07339 169-412 limits assumed): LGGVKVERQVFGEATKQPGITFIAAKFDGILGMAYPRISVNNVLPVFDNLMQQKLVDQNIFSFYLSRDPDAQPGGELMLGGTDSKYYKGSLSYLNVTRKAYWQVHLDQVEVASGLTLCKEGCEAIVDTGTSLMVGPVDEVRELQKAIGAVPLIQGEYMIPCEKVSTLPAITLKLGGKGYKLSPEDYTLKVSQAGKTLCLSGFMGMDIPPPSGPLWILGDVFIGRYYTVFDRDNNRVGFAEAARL
Sequence of Plasmepsin II (P46925 whole entry): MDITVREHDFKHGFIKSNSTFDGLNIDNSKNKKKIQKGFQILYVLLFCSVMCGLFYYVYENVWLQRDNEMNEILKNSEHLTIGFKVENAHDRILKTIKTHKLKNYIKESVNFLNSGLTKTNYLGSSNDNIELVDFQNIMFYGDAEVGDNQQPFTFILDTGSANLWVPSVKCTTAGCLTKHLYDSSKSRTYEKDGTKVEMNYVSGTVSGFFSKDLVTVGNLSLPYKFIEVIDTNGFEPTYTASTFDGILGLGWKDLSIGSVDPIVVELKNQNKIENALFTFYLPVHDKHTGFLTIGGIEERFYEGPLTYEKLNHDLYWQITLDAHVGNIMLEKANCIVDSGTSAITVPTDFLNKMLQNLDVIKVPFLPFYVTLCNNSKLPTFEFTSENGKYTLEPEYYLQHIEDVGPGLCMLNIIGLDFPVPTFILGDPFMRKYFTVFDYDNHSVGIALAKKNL

SMILES | IC50 [1] [µM] | IC50 [2] [µM] | IC50 [3] [µM] | IC50 [4] [µM]
O=C(Cn1c(-c2ccccn2)nc2ccccc21)c1cccc([N+](=O)[O-])c1 | ≥ 3 | 20.4 | 21.2 | –
O=C(Cn1c(-c2ccccn2)nc2ccccc21)c1ccc(O)c(O)c1 | ≥ 3 | 19.6 | 28.5 | –
O=C(Cn1c(-c2ccccn2)nc2ccccc21)c1ccc(Cl)cc1 | 0.7 | 21.2 | 31.9 | –
O=C(Cn1c(-c2ccccn2)nc2ccccc21)c1ccccc1[N+](=O)[O-] | ≥ 3 | 30.6 | 39.2 | –
O=C(Cn1c(-c2ccccn2)nc2ccccc21)c1ccc([N+](=O)[O-])cc1 | 2.1 | 30.5 | 17.8 | –
O=C(Cn1c(-c2ccccn2)nc2ccccc21)c1ccc(F)cc1 | 3 | 10 | 31.9 | –
O=C(Cn1c(-c2ccccn2)nc2ccccc21)c1ccc(F)cc1F | ≥ 3 | 48 | 44.5 | –
O=C(Cn1c(-c2ccccn2)nc2ccccc21)c1ccccc1 | ≥ 3 | 10 | 39.2 | –
O=C(Cn1c(-c2ccccn2)nc2ccccc21)c1ccc(-c2ccccc2)cc1 | 0.16 | 14.7 | 2 | 0.166
COc1ccc(C(=O)Cn2c(-c3ccccn3)nc3ccccc32)cc1 | ≤ 3 | 37.7 | 14.2 | –
COc1ccc(OC)c(C(=O)Cn2c(-c3ccccn3)nc3ccccc32)c1 | ≤ 3 | 34 | 21.2 | –

— ChEMBL document CHEMBL1938395, “New benzimidazole derivatives as antiplasmodial agents and plasmepsin inhibitors: synthesis and analysis of structure-activity relationships” (Bioorg Med Chem Lett, 2012)
